According to ChEMBL document CHEMBL3044653, “Synthesis and herbicidal activity of 2-(substituted phenoxyacetoxy)alkyl-5,5-dimethyl-1,3,2-dioxaphosphinan-2-one” (J Agric Food Chem, 2012):

Tests used:
Gossypium hirsutum = assay: Toxicity in Gossypium hirsutum (cotton) plant assessed as inhibition at 150 g/hectare; assay type: organism-based; conditions: in vivo
Summary of the method: (§1)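 For crop selectivity, conventional crop varieties were planted in 12 cm diameter plots and given a postemergence treatment at 150 g ai/ha. Injury was scored as percent inhibition, with 0–10% classed as safe to the crop.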

Ammannia baccifera [1] = assay: Post-emergence herbicidal activity against Ammannia baccifera assessed as inhibition at 75 g/hectare by green house assay; assay type: functional
Ipomoea nil [2] = assay: Post-emergence herbicidal activity against Ipomoea nil (Japanese morning glory) assessed as inhibition at 150 g/hectare by green house assay; assay type: functional
Chenopodium album [3] = assay: Post-emergence herbicidal activity against Chenopodium album assessed as inhibition at 75 g/hectare by green house assay; assay type: functional
Setaria viridis [4] = assay: Post-emergence herbicidal activity against Setaria viridis (green foxtail) assessed as inhibition at 75 g/hectare treated at one-leaf stage by green house assay; assay type: functional
Summary of the method: (§2)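 Monocot weeds were sprayed postemergence in the greenhouse at the one-leaf stage with diluted formulation solutions. Primary dose was 150 g ai/ha, with follow-up doses of 75 and 37.5 g ai/ha for selected compounds. Activity is scored as percent herbicidal damage compared with an untreated control.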

Brassica juncea [5] = assay: Post-emergence herbicidal activity against Brassica juncea assessed as inhibition at 75 g/hectare treated at two-leaf stage by green house assay; assay type: functional
Summary of the method: (§3)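 Greenhouse postemergence spray of diluted formulation solutions onto broadleaf weeds at the two-leaf stage. Primary screen at 150 g ai/ha, with selected compounds retested at 75 and 37.5 g ai/ha. Abutilon was tested at 150 g ai/ha only. Read-out is percent herbicidal damage relative to an untreated control.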

Pontederia vaginalis [6] = assay: Post-emergence herbicidal activity against Monochoria vaginalis assessed as inhibition at 75 g/hectare by green house assay; assay type: functional
[7] = tested on: Brassica rapa subsp. chinensis; assay: Post-emergence herbicidal activity against Brassica rapa subsp. chinensis assessed as inhibition at 150 g/hectare by green house assay; assay type: functional
Amaranthus retroflexus [8] = assay: Post-emergence herbicidal activity against Amaranthus retroflexus assessed as inhibition at 75 g/hectare treated at two-leaf stage by green house assay; assay type: functional; summary of the method: as §3
Amaranthus retroflexus [9] = assay: Post-emergence herbicidal activity against Amaranthus retroflexus assessed as inhibition at 150 g/hectare treated at two-leaf stage by green house assay; assay type: functional; summary of the method: as §3
Echinochloa crus-galli [10] = assay: Post-emergence herbicidal activity against Echinochloa crus-galli (barnyard grass) assessed as inhibition at 75 g/hectare treated at one-leaf stage by green house assay; assay type: functional; summary of the method: as §2
Amaranthus retroflexus [11] = assay: Post-emergence herbicidal activity against Amaranthus retroflexus assessed as inhibition at 150 g/hectare by green house assay; assay type: functional
Pontederia vaginalis [12] = assay: Post-emergence herbicidal activity against Monochoria vaginalis assessed as inhibition at 150 g/hectare by green house assay; assay type: functional
Brassica juncea [13] = assay: Post-emergence herbicidal activity against Brassica juncea assessed as inhibition at 37.5 g/hectare treated at two-leaf stage by green house assay; assay type: functional; summary of the method: as §3
Brassica napus = assay: Toxicity in Brassica napus (oilseed rape) assessed as inhibition at 150 g/hectare; assay type: functional; summary of the method: as §1
Brassica juncea [14] = assay: Post-emergence herbicidal activity against Brassica juncea assessed as inhibition at 150 g/hectare by green house assay; assay type: functional
Digitaria sanguinalis [15] = assay: Post-emergence herbicidal activity against Digitaria sanguinalis (hairy crabgrass) assessed as inhibition at 37.5 g/hectare treated at one-leaf stage by green house assay; assay type: functional; summary of the method: as §2
Eclipta prostrata [16] = assay: Post-emergence herbicidal activity against Eclipta prostrata assessed as inhibition at 37.5 g/hectare treated at two-leaf stage by green house assay; assay type: functional; summary of the method: as §3
Ipomoea nil [17] = assay: Post-emergence herbicidal activity against Ipomoea nil (Japanese morning glory) assessed as inhibition at 75 g/hectare by green house assay; assay type: functional
Setaria viridis [18] = assay: Post-emergence herbicidal activity against Setaria viridis (green foxtail) assessed as inhibition at 37.5 g/hectare treated at one-leaf stage by green house assay; assay type: functional; summary of the method: as §2
[19] = tested on: Brassica rapa subsp. chinensis; assay: Post-emergence herbicidal activity against Brassica rapa subsp. chinensis assessed as inhibition at 75 g/hectare by green house assay; assay type: functional
Digitaria sanguinalis [20] = assay: Post-emergence herbicidal activity against Digitaria sanguinalis (hairy crabgrass) assessed as inhibition at 75 g/hectare treated at one-leaf stage by green house assay; assay type: functional; summary of the method: as §2
Brassica juncea [21] = assay: Post-emergence herbicidal activity against Brassica juncea assessed as inhibition at 75 g/hectare by green house assay; assay type: functional
Setaria viridis [22] = assay: Post-emergence herbicidal activity against Setaria viridis (green foxtail) assessed as inhibition at 150 g/hectare treated at one-leaf stage by green house assay; assay type: functional; summary of the method: as §2
Glycine max = assay: Toxicity in Glycine max (soybean) plant assessed as inhibition at 150 g/hectare; assay type: organism-based; conditions: in vivo; summary of the method: as §1
Radish [23] = assay: Post-emergence herbicidal activity against Raphanus sativus (radish) assessed as inhibition at 150 g/hectare by green house assay; assay type: functional
Zea mays = assay: Toxicity in Zea mays (maize) plant assessed as inhibition at 150 g/hectare; assay type: organism-based; conditions: in vivo; summary of the method: as §1
Triticum aestivum = assay: Toxicity in Triticum aestivum (wheat) plant assessed as inhibition at 150 g/hectare; assay type: organism-based; conditions: in vivo; summary of the method: as §1
Oryza sativa = assay: Toxicity in Oryza sativa (rice) plant assessed as inhibition at 150 g/hectare; assay type: organism-based; conditions: in vivo; summary of the method: as §1
Echinochloa crus-galli [24] = assay: Post-emergence herbicidal activity against Echinochloa crus-galli (barnyard grass) assessed as inhibition at 37.5 g/hectare treated at one-leaf stage by green house assay; assay type: functional; summary of the method: as §2
Radish [25] = assay: Post-emergence herbicidal activity against Raphanus sativus (radish) assessed as inhibition at 75 g/hectare by green house assay; assay type: functional
Eclipta prostrata [26] = assay: Post-emergence herbicidal activity against Eclipta prostrata assessed as inhibition at 150 g/hectare treated at two-leaf stage by green house assay; assay type: functional; summary of the method: as §3
Chenopodium album [27] = assay: Post-emergence herbicidal activity against Chenopodium album assessed as inhibition at 150 g/hectare by green house assay; assay type: functional
Amaranthus retroflexus [28] = assay: Post-emergence herbicidal activity against Amaranthus retroflexus assessed as inhibition at 37.5 g/hectare treated at two-leaf stage by green house assay; assay type: functional; summary of the method: as §3
Brassica juncea [29] = assay: Post-emergence herbicidal activity against Brassica juncea assessed as inhibition at 150 g/hectare treated at two-leaf stage by green house assay; assay type: functional; summary of the method: as §3
Amaranthus retroflexus [30] = assay: Post-emergence herbicidal activity against Amaranthus retroflexus assessed as inhibition at 75 g/hectare by green house assay; assay type: functional
Eclipta prostrata [31] = assay: Post-emergence herbicidal activity against Eclipta prostrata assessed as inhibition at 75 g/hectare treated at two-leaf stage by green house assay; assay type: functional; summary of the method: as §3
Abutilon theophrasti = assay: Post-emergence herbicidal activity against Abutilon theophrasti (velvetleaf) assessed as inhibition at 150 g/hectare treated at two-leaf stage by green house assay; assay type: functional; summary of the method: as §3
Echinochloa crus-galli [32] = assay: Post-emergence herbicidal activity against Echinochloa crus-galli (barnyard grass) assessed as inhibition at 150 g/hectare treated at one-leaf stage by green house assay; assay type: functional; summary of the method: as §2
Ammannia baccifera [33] = assay: Post-emergence herbicidal activity against Ammannia baccifera assessed as inhibition at 150 g/hectare by green house assay; assay type: functional
Digitaria sanguinalis [34] = assay: Post-emergence herbicidal activity against Digitaria sanguinalis (hairy crabgrass) assessed as inhibition at 150 g/hectare treated at one-leaf stage by green house assay; assay type: functional; summary of the method: as §2
Brassica oleracea [35] = assay: Post-emergence herbicidal activity against Brassica oleracea assessed as inhibition at 75 g/hectare by green house assay; assay type: functional
[36] = tested on: Brassica rapa subsp. oleifera; assay: Post-emergence herbicidal activity against Brassica rapa subsp. oleifera assessed as inhibition at 150 g/hectare by green house assay; assay type: functional
Brassica oleracea [37] = assay: Post-emergence herbicidal activity against Brassica oleracea assessed as inhibition at 150 g/hectare by green house assay; assay type: functional
[38] = tested on: Brassica rapa subsp. oleifera; assay: Post-emergence herbicidal activity against Brassica rapa subsp. oleifera assessed as inhibition at 75 g/hectare by green house assay; assay type: functional

Cc1cc(Cl)ccc1OCC(=O)OC(C)P1(=O)OCC(C)(C)CO1 (stereo unspecified)
inhibition (INH) (Gossypium hirsutum): 20% | inhibition at 75 g/ha (Ammannia baccifera [1]): 100% | inhibition at 150 g/ha (Ipomoea nil [2]): 100% | inhibition at 75 g/ha (Chenopodium album [3]): 70% | inhibition at 75 g/ha (Setaria viridis [4]): 0% | inhibition at 75 g/ha (Brassica juncea [5]): 100% | inhibition at 75 g/ha (Pontederia vaginalis [6]): 100% | inhibition at 150 g/ha [7]: 80% | inhibition at 75 g/ha (Amaranthus retroflexus [8]): 100% | inhibition at 150 g/ha (Amaranthus retroflexus [9]): 100% | inhibition at 75 g/ha (Echinochloa crus-galli [10]): 0% | inhibition at 150 g/ha (Amaranthus retroflexus [11]): 100% | inhibition at 150 g/ha (Pontederia vaginalis [12]): 100% | inhibition at 37.5 g/ha (Brassica juncea [13]): 80% | inhibition at 150 g/ha (Brassica napus): 40% | inhibition at 150 g/ha (Brassica juncea [14]): 100% | inhibition at 37.5 g/ha (Digitaria sanguinalis [15]): 0% | inhibition at 37.5 g/ha (Eclipta prostrata [16]): 80% | inhibition at 75 g/ha (Ipomoea nil [17]): 100% | inhibition at 37.5 g/ha (Setaria viridis [18]): 0% | inhibition at 75 g/ha [19]: 70% | inhibition at 75 g/ha (Digitaria sanguinalis [20]): 0% | inhibition at 75 g/ha (Brassica juncea [21]): 100% | inhibition at 150 g/ha (Setaria viridis [22]): 0% | inhibition (INH) (Glycine max): 20% | inhibition at 150 g/ha (Radish [23]): 80% | inhibition (INH) (Zea mays): 0% | inhibition (INH) (Triticum aestivum): 0% | inhibition (INH) (Oryza sativa): 10% | inhibition at 37.5 g/ha (Echinochloa crus-galli [24]): 0% | inhibition at 75 g/ha (Radish [25]): 80% | inhibition at 150 g/ha (Eclipta prostrata [26]): 90% | inhibition at 150 g/ha (Chenopodium album [27]): 75% | inhibition at 37.5 g/ha (Amaranthus retroflexus [28]): 80% | inhibition at 150 g/ha (Brassica juncea [29]): 100% | inhibition at 75 g/ha (Amaranthus retroflexus [30]): 100% | inhibition at 75 g/ha (Eclipta prostrata [31]): 85% | inhibition at 150 g/ha (Abutilon theophrasti): 100% | inhibition at 150 g/ha (Echinochloa crus-galli [32]): 30% | inhibition at 150 g/ha (Ammannia baccifera [33]): 100% | inhibition at 150 g/ha (Digitaria sanguinalis [34]): 0%

CC1(C)COP(=O)(C(OC(=O)COc2ccc(Cl)cc2Cl)c2ccco2)OC1 (stereo unspecified)
inhibition (INH) (Gossypium hirsutum): 30% | inhibition at 75 g/ha (Ammannia baccifera [1]): 100% | inhibition at 150 g/ha (Ipomoea nil [2]): 100% | inhibition at 75 g/ha (Chenopodium album [3]): 70% | inhibition at 75 g/ha (Setaria viridis [4]): 0% | inhibition at 75 g/ha (Brassica juncea [5]): 90% | inhibition at 75 g/ha (Pontederia vaginalis [6]): 100% | inhibition at 150 g/ha [7]: 80% | inhibition at 75 g/ha (Amaranthus retroflexus [8]): 70% | inhibition at 150 g/ha (Amaranthus retroflexus [9]): 80% | inhibition at 75 g/ha (Echinochloa crus-galli [10]): 0% | inhibition at 150 g/ha (Amaranthus retroflexus [11]): 80% | inhibition at 150 g/ha (Pontederia vaginalis [12]): 100% | inhibition at 75 g/ha (Brassica oleracea [35]): 80% | inhibition at 37.5 g/ha (Brassica juncea [13]): 85% | inhibition at 150 g/ha (Brassica napus): 40% | inhibition at 150 g/ha (Brassica juncea [14]): 95% | inhibition at 37.5 g/ha (Digitaria sanguinalis [15]): 0% | inhibition at 37.5 g/ha (Eclipta prostrata [16]): 60% | inhibition at 75 g/ha (Ipomoea nil [17]): 100% | inhibition at 37.5 g/ha (Setaria viridis [18]): 0% | inhibition at 150 g/ha [36]: 95% | inhibition at 75 g/ha [19]: 70% | inhibition at 75 g/ha (Digitaria sanguinalis [20]): 0% | inhibition at 75 g/ha (Brassica juncea [21]): 90% | inhibition at 150 g/ha (Setaria viridis [22]): 30% | inhibition (INH) (Glycine max): 30% | inhibition at 150 g/ha (Radish [23]): 85% | inhibition (INH) (Zea mays): 0% | inhibition (INH) (Triticum aestivum): 10% | inhibition (INH) (Oryza sativa): 40% | inhibition at 37.5 g/ha (Echinochloa crus-galli [24]): 0% | inhibition at 75 g/ha (Radish [25]): 80% | inhibition at 150 g/ha (Eclipta prostrata [26]): 80% | inhibition at 150 g/ha (Chenopodium album [27]): 80% | inhibition at 37.5 g/ha (Amaranthus retroflexus [28]): 50% | inhibition at 150 g/ha (Brassica juncea [29]): 95% | inhibition at 75 g/ha (Amaranthus retroflexus [30]): 70% | inhibition at 75 g/ha (Eclipta prostrata [31]): 62% | inhibition at 150 g/ha (Abutilon theophrasti): 90% | inhibition at 150 g/ha (Echinochloa crus-galli [32]): 30% | inhibition at 150 g/ha (Ammannia baccifera [33]): 100% | inhibition at 150 g/ha (Brassica oleracea [37]): 85% | inhibition at 150 g/ha (Digitaria sanguinalis [34]): 40% | inhibition at 75 g/ha [38]: 80%
